Drawing on ChEMBL document CHEMBL1138850, “Synthesis of 2-methyl-3-indolylacetic derivatives as anti-inflammatory agents that inhibit preferentially cyclooxygenase 1 without gastric damage” (2006), this text covers Activity and inhibition for five molecules.

The target of experiment [1] is T1, Prostaglandin G/H synthase 1 (Mus musculus) (UniProt P22437).
T1 sequence (whole entry): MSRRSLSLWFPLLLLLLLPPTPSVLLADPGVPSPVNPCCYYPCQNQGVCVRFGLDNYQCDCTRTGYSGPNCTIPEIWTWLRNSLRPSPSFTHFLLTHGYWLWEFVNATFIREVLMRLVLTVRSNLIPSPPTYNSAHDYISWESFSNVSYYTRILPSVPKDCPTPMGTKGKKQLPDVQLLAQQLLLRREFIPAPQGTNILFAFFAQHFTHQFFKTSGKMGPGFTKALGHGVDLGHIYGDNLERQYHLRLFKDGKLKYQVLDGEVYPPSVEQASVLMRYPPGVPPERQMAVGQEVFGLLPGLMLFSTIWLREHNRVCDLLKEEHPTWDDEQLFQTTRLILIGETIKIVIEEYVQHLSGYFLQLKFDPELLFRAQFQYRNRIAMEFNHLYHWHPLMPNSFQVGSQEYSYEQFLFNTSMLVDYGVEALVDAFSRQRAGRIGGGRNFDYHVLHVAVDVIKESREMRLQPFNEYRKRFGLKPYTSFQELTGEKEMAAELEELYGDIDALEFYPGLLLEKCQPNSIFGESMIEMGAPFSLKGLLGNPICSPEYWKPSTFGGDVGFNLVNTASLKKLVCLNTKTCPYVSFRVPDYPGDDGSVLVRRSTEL
Kind of experiment: Activity at COX1 assessed as inhibition of arachidonic acid-induced PGE2 production in J774 cells at 10 uM. Format: cell-based. A digest of the protocol:
(§1)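 Murine J774 macrophages were grown in DMEM with 10% FBS, adhered for 2 h at 37 °C, then switched to serum-free medium. Cells were pretreated with compound (0.01-100 µM, ethanol vehicle) for 15 min, then given 15 µM arachidonic acid for 30 min at 37 °C. Supernatant PGE2 was measured by radioimmunoassay. Triplicate wells; % inhibition vs control, mean of three experiments.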

Experiment [2] deals with T1, Prostaglandin G/H synthase 1 (Mus musculus). Put plainly: Activity at COX1 assessed as inhibition of arachidonic acid-induced PGE2 production in J774 cells at 0.1 uM. Type of experiment: cell-based. A digest of the protocol:
as §1

Experiment [3] has the same target. Put plainly: Activity at COX1 assessed as inhibition of arachidonic acid-induced PGE2 production in J774 cells at 0.01 uM. Type of experiment: cell-based. In a few lines: as §1
Experiment [4] shares this target. Kind of experiment: Activity at COX1 assessed as inhibition of arachidonic acid-induced PGE2 production in J774 cells at 100 uM. Format: cell-based. A digest of the protocol: as §1
Experiment [5] has the same target. Put plainly: Activity at COX1 assessed as inhibition of arachidonic acid-induced PGE2 production in J774 cells at 1 uM. Format: cell-based. In a few lines:
as §1

The subject of experiment [6] is Mus musculus. Put plainly: Antiinflammatory activity in carrageenan-induced mouse paw edema. Type of experiment: functional, organism-based. A digest of the protocol: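 Mice (18-20 g), lightly anesthetized with enflurane, were dosed 1 h before subplantar 1% carrageenan in the left footpad. Paw volume was read by hydroplethysmometer before injection and at 2, 4, 6, 24, 48 and 72 h. Edema was taken as the increase over basal volume.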
In general terms: Carrageenan injected into the paw causes an acute inflammation.

Experiment [7] is filed under the species Mus musculus. Put plainly: Analgesic activity in mouse by formalin paw licking assay at 15-45 mins. Type of experiment: functional, organism-based. A digest of the protocol: (§2)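 Mice (18-20 g) were dosed 1 h before intraplantar 5% formalin (10 µL), given under light enflurane anesthesia. A blinded observer scored paw licking in two phases: 0-15 min and 15-45 min.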

Experiment [8] concerns the target T2, Prostaglandin G/H synthase 2 (Mus musculus) (UniProt Q05769).
T2 sequence (whole entry): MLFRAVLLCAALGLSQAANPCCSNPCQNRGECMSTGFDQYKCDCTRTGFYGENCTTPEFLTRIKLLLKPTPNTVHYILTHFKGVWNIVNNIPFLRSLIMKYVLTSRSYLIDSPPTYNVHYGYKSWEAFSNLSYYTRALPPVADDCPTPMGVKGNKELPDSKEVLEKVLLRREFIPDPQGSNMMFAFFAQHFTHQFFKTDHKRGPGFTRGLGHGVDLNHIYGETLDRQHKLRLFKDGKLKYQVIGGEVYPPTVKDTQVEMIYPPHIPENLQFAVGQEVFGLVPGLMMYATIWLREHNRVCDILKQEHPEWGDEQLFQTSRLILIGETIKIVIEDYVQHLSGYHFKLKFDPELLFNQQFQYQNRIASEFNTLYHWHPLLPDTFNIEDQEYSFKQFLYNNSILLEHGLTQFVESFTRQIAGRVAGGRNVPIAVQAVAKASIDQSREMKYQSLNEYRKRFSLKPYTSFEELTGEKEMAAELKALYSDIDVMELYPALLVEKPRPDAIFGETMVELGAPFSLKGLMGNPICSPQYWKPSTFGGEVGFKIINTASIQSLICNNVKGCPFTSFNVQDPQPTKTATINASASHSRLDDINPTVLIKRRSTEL
Kind of experiment: Activity at COX2 assessed as inhibition of arachidonic acid-induced PGE2 production in LPS-stimulated J774 cells at 100 uM. Type of experiment: cell-based. In a few lines:
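J774 cells were induced with S. typhosa LPS (10 µg/mL, 24 h) to express COX-2. Medium was replaced with fresh medium holding 15 µM arachidonic acid, with or without compound (0.01-100 µM, ethanol vehicle), for 30 min at 37 °C. Supernatant PGE2 was measured by radioimmunoassay. Triplicate wells; % inhibition vs control, mean of three experiments.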

Experiment [9] has as its target T1, Prostaglandin G/H synthase 1 (Mus musculus). Kind of experiment: Activity at COX1 assessed as inhibition of arachidonic acid-induced PGE2 production in J774 cells. Type of experiment: cell-based. A digest of the protocol:
as §1

The species entered for experiment [10] is Mus musculus. Put plainly: Analgesic activity in Swiss mouse by acetic acid-induced writhing test. Type of experiment: functional, organism-based. A digest of the protocol: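 Male mice (25-30 g) received 0.6% acetic acid intraperitoneally and were caged singly. Writhes were counted over 15 min, starting from the first writhing movement.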
In general terms: Writhing tests count abdominal constrictions after an irritant is injected.

The subject of the next experiment is Rattus norvegicus. Kind of experiment: Gastric damage in rat at 100 mg/kg, po by GI damage assay. Format: functional. In a few lines: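 Rats (120-140 g) were fasted 18 h with water allowed, then dosed orally at 100 mg/kg; a vehicle group was included, six rats per group. After 5 h, stomachs were excised under pentobarbital. A blinded observer summed lesion lengths in mm per stomach. Analysis: Kruskal-Wallis with Dunn's post-test.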

The species entered for experiment [11] is Mus musculus. Put plainly: Analgesic activity in mouse by formalin paw licking assay at 0-15 mins. Format: functional, organism-based. In a few lines: as §2

For orientation: inhibition means the percentage by which the read-out fell short of the control.

Active and inactive are the calls of the source. The rule behind the calls is not given here.

On to `Cc1c(CC(=O)O)c2cc(O)ccc2n1C1CCN(C)CC1`, for which the outcome in experiment [1], in [2], in experiment [3], in experiment [4] and in experiment [5] was inactive.

With `CCOC(=O)Cc1c(C)n(C2CCN(C)CC2)c2ccc(OC)cc12`, the result with Mus musculus [6] and in the experiment filed under Mus musculus [7] was Active. Further, the inhibition turned out to be 37% in [1], 58% in experiment [4] and 24% in experiment [8]. The Activity result was “Dose-dependent effect” in [9], “Dose-dependent effect” in the experiment listed under Mus musculus [10] and 0.6 mm in the experiment on Rattus norvegicus. In addition, the outcome in the experiment listed under Mus musculus [11] was inactive.

In the case of `COc1ccc2c(c1)c(CC(=O)O)c(C)n2C1CCN(C)CC1`, the result in the experiment on Mus musculus [6] and in the experiment listed under Mus musculus [7] was Active. Besides, the inhibition in experiment [1] stood at 57%; in experiment [4], 64%. For the same molecule, the Activity result (in [9]; in the experiment listed under Mus musculus [10]) was “Dose-dependent effect” throughout. The result in the experiment on Rattus norvegicus and in the experiment listed under Mus musculus [11] was inactive.

Regarding `CCOC(=O)Cc1c(C)n(C2CCN(C)CC2)c2ccc(OC(C)=O)cc12`, the result in experiment [1], in experiment [2], in experiment [3], in [4] and in experiment [5] was inactive.

Consider `COc1ccc2c(c1)c(CC(=O)O)c(C)n2C(=O)c1ccc(Cl)cc1` [INDOMETHACIN], for which the outcome with Mus musculus [6] was Active. The figures for the inhibition in experiment [1] and in experiment [4] were 75% and 88%, respectively. For the same molecule, the values for the Activity result (in experiment [9]; in the experiment on Rattus norvegicus) were “Dose-dependent effect” and 50 mm, respectively.
